The source made the active and inactive calls.
How the values were obtained:
Mus musculus [1] = species: Mus musculus; assay: Antagonism of tetrabenazine (TBZ)-induced depression measured in mice by motor activity; format: functional; details: Mus musculus; read-out: ED50
Outline: (§1)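 Nonfasted male Swiss Webster mice, 18–24 g, ten per dose level and in saline controls. Test compound given ip 30 min before tetrabenazine 32 mg/kg ip; dose expressed as free base. Motor activity and ptosis scored. Control response ≤90% corrected by Abbott's formula.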

Rattus norvegicus [2] = assay: Ability to inhibit the uptake of tritiated serotonin(5-HT) at 0.1 mg/kg concentration; format: functional
Mus musculus [3] = species: Mus musculus; assay: Antagonism of tetrabenazine (TBZ)-induced depression in mice measured for ptosis; format: functional; details: Mus musculus; read-out: ED50; outline: as §1
Mus musculus [4] = species: Mus musculus; assay: Gross behavioral effects ascertained in mice; S indicates significant stimulant properties.; format: functional, organism-based
Outline: (§2)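 Male Swiss Webster mice, 18–24 g, three per dose, given ip doses of 1, 3, 10, 30, 100 and 300 mg/kg. Observed for gross behavior and held for 4 days. Scored as weak (W), stimulant (S), depressant (D) or convulsant (C).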

[5] = biological target: D(1A) dopamine receptor (Rattus norvegicus) (UniProt P18901); assay: Binding affinity towards dDopamine receptor D1 at 1.0 uM concentration
Sequence of D(1A) dopamine receptor (Rattus norvegicus) (P18901 whole entry): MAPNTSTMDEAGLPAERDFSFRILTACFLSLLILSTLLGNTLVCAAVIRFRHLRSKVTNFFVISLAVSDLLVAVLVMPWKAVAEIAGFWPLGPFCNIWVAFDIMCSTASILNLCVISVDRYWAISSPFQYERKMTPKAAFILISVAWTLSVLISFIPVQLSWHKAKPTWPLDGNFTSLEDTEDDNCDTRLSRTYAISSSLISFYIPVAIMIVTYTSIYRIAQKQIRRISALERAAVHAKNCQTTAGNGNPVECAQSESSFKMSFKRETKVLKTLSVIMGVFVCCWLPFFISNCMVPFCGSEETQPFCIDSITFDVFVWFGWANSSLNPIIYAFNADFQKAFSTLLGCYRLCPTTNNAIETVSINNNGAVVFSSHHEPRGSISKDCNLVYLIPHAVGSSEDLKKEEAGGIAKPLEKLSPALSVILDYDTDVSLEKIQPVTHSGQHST
Outline: (§3)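 Rat brain crude synaptic membranes in 20 mM NaHEPES pH 7.5. Ligands: α1 cortex […] 0.4 nM, nonspecific with (-)-NE 100 μM, 30 min at 25 °C. […] D2 striatum [3H]spiperone 0.05 nM with (+)-butaclamol 1 μM, 45 min at 37 °C. S1 cortex [3H]5-HT 1 nM plus glutathione and MgCl2, with 5-HT 10 μM, 20 min at 37 °C. […] Samples filtered on GF/B and counted.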

[6] = biological target: T1, Adrenergic receptor alpha-1 (Rattus norvegicus, UniProt P15823+P23944+P43140); assay: Binding affinity towards alpha-1 adrenergic receptor; format: protein assay
T1 sequence (P15823 whole entry): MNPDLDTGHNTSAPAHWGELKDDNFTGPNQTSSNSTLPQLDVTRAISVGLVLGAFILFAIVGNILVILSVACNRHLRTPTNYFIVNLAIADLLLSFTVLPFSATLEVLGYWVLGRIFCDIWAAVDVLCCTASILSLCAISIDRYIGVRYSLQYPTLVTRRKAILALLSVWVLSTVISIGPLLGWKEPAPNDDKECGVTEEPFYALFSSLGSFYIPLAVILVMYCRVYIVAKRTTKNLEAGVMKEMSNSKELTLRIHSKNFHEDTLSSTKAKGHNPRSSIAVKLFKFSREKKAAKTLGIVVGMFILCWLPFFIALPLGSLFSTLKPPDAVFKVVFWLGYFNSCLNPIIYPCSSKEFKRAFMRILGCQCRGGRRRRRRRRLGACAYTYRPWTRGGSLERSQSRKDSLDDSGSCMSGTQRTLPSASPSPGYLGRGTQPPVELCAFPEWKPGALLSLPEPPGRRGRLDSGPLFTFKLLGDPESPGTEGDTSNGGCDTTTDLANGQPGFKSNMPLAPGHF
T1 sequence (P23944 whole entry): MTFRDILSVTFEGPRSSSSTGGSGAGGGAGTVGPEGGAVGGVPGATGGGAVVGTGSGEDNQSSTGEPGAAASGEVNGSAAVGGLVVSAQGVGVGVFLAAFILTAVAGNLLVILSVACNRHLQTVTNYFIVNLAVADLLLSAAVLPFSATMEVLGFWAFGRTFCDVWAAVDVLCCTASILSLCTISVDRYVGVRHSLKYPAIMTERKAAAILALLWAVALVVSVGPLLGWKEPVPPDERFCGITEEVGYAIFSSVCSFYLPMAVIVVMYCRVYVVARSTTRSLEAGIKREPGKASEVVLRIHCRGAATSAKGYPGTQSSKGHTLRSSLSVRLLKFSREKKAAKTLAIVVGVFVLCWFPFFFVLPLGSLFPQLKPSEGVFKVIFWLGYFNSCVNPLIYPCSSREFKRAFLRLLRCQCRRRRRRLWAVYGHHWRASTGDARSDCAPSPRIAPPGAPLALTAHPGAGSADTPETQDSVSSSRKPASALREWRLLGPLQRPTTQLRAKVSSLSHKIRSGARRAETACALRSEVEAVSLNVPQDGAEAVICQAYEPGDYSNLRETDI
T1 sequence (P43140 whole entry): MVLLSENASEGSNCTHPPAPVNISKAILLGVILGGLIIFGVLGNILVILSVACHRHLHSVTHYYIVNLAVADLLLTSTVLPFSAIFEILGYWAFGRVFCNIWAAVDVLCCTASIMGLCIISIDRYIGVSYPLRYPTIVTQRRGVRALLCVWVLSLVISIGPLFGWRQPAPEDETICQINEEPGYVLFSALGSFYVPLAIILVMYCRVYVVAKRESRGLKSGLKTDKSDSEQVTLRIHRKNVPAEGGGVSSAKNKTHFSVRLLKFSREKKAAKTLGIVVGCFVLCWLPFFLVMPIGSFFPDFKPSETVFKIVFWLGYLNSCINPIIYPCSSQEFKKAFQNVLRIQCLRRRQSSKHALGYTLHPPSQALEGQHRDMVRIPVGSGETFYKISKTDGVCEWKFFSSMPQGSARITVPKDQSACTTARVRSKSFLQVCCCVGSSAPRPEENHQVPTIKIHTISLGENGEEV

[7] = biological target: Sodium-dependent dopamine transporter (Rattus norvegicus, UniProt P23977); assay: Inhibition of the uptake of tritiated dopamine (DA) in rat synaptosomes; format: subcellular, Brain
Sequence of Sodium-dependent dopamine transporter (P23977 whole entry): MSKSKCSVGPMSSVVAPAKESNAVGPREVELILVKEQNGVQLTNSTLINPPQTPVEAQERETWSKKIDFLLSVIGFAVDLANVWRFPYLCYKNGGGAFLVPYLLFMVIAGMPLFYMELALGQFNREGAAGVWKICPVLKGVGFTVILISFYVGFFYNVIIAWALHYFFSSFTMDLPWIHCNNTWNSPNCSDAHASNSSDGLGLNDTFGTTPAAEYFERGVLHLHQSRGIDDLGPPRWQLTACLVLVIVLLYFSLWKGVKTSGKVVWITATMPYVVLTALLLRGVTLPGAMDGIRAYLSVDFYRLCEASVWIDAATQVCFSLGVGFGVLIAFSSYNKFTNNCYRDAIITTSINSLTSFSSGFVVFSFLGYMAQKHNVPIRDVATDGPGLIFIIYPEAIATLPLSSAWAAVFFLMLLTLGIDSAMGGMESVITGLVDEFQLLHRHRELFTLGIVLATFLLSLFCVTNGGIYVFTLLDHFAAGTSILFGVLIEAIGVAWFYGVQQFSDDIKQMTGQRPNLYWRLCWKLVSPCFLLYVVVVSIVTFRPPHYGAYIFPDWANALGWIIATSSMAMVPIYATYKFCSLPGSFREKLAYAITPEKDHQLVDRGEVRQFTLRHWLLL

[8] = biological target: D(2) dopamine receptor (Rattus norvegicus) (UniProt P61169); assay: Binding affinity towards dopamine receptor D2 at 1.0 uM concentration; outline: as §3
Sequence of D(2) dopamine receptor (Rattus norvegicus) (P61169 whole entry): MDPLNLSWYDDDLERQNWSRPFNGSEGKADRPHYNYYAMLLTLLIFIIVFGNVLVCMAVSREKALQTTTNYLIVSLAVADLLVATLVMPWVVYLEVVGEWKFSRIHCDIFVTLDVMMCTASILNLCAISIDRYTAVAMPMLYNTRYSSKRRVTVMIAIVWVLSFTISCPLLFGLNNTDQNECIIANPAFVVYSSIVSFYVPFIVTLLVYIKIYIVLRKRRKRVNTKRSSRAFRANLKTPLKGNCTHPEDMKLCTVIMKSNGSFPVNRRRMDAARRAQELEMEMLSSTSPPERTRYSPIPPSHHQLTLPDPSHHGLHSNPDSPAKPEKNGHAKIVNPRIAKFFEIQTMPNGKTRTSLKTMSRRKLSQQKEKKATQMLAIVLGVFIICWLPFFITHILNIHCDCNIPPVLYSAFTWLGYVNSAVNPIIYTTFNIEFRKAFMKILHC

[9] = biological target: Adrenergic receptor alpha-2 (Rattus norvegicus) (UniProt P22086+P19328+P22909); assay: Binding affinity towards alpha-2 adrenergic receptor at 1.0 uM concentration; format: protein assay
[10] = biological target: Norepinephrine transporter (Rattus norvegicus, UniProt Q9WTR4); assay: Inhibition of uptake of tritiated norepinephrine (NE) in rat synaptosomes; format: subcellular, Brain
Sequence of Norepinephrine transporter (Q9WTR4 whole entry): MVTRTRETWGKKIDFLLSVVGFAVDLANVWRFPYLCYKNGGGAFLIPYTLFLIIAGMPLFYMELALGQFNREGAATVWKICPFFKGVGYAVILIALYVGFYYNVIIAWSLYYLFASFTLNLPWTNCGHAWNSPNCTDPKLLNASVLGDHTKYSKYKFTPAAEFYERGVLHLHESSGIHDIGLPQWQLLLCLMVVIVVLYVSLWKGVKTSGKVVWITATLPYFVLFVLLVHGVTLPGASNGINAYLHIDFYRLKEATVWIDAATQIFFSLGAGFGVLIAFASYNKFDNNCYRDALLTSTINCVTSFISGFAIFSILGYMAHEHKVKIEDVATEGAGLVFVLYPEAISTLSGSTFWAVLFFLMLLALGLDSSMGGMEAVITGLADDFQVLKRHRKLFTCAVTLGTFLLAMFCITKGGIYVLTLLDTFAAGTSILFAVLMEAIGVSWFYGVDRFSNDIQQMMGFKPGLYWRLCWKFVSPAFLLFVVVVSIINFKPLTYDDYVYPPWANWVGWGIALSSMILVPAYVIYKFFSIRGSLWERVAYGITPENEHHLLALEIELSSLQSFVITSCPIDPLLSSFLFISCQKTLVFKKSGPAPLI

[11] = biological target: Muscarinic acetylcholine receptor (Rattus norvegicus) (UniProt P08482+P08483+P08485+P08911+P10980); assay: Binding affinity towards Muscarinic acetylcholine receptor at 1.0 uM concentration; format: protein assay
[12] = biological target: Sodium-dependent serotonin transporter (Rattus norvegicus) (UniProt P31652); assay: Ability to inhibit the uptake of [3H]- serotonin(5-HT) 0.1 uM concentration at rat brain synaptosomes; format: functional, subcellular
Sequence of Sodium-dependent serotonin transporter (Rattus norvegicus) (P31652 whole entry): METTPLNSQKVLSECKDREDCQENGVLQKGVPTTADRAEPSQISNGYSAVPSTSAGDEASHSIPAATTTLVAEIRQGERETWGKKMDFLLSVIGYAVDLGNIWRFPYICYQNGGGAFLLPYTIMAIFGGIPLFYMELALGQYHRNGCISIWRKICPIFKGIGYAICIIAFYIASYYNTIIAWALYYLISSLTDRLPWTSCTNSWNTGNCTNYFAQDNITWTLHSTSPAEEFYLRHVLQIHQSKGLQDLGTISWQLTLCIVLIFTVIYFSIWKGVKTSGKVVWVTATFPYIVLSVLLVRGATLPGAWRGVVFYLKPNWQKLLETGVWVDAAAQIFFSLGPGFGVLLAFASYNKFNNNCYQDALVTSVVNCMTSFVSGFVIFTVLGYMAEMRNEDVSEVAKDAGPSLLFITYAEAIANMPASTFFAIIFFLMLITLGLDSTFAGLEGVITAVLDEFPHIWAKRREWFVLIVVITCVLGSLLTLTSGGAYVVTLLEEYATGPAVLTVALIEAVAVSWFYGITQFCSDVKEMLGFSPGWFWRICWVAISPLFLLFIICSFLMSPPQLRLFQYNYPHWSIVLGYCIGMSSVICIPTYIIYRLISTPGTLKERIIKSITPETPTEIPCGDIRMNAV
Outline: (§4)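 Male Wistar rat brain synaptosomes (P2 fraction): hypothalamus for NE, striatum for DA, cerebral cortex for 5-HT. Buffer is Tris- or HEPES-buffered salt medium with glucose, ascorbate and nialamide, pH 7.4 at 37 °C. Preincubated 10 min at 37 °C with compound. Uptake started with [3H]NE 100–300 nM, [3H]DA 50–300 nM or [3H]5-HT 100–200 nM, incubated 3 min (DA) or 6–10 min (NE, 5-HT). Blanks held on ice. Filtered, counted by scintillation.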

[13] = biological target: Sodium-dependent dopamine transporter (Rattus norvegicus) (UniProt P23977); assay: Ability to inhibit the uptake of [3H]dopamine (DA) 0.1 uM concentration at rat brain synaptosomes; format: functional, subcellular; outline: as §4
Sequence of Sodium-dependent dopamine transporter (Rattus norvegicus) (P23977 whole entry): as the sequence (P23977 whole entry) above

Rattus norvegicus [14] = species: Rattus norvegicus; assay: Ability to inhibit the uptake of tritiated norepinephrine (NE) 0.1 uM concentration; format: functional; outline: as §4
Mus musculus [15] = assay: Ability to antagonise intraperitoneal dose; inactive (<10% antagonism) at 30 mg/kg is represented as I-30.; format: functional, organism-based; set-up: dose 30 mg/kg; outline: as §1
Rattus norvegicus [16] = species: Rattus norvegicus; assay: Ability to inhibit the uptake of tritiated serotonin (5-HT) at 0.1 uM concentration in rat synaptosomes; format: functional; details: Brain; outline: as §4
[17] = biological target: Norepinephrine transporter (Rattus norvegicus) (UniProt Q9WTR4); assay: Ability to inhibit the uptake of [3H]norepinephrine (NE) 0.1 uM concentration at rat brain synaptosomes; format: functional, subcellular; outline: as §4
Sequence of Norepinephrine transporter (Rattus norvegicus) (Q9WTR4 as listed by the source): as the sequence (Q9WTR4 whole entry) above

Mus musculus [18] = assay: Ability to antagonise intraperitoneal dose; inactive (<10% antagonism) at 30 mgjkg is represented as I-30.; format: functional, organism-based; outline: as §1
Mus musculus [19] = species: Mus musculus; assay: Gross behavioral effects ascertained in mice; C indicates overt convulsant; format: functional, organism-based; outline: as §2
Mus musculus [20] = species: Mus musculus; assay: Gross behavioral effects ascertained in mice; W indicates weak stimulant or depressant activity of little significance.; format: functional, organism-based; outline: as §2
Rattus norvegicus [21] = species: Rattus norvegicus; assay: Ability to inhibit the uptake of tritiated dopamine (DA); format: functional; outline: as §4
[22] = biological target: Serotonin 2 (5-HT2) receptor (Rattus norvegicus) (UniProt P30994+P08909+P14842); assay: Binding affinity towards 5-hydroxytryptamine 2 receptor; format: protein assay; details: concentration not given here; outline: as §3
Sequence of Serotonin 2 (5-HT2) receptor (Rattus norvegicus) (P08909 whole entry, looked up): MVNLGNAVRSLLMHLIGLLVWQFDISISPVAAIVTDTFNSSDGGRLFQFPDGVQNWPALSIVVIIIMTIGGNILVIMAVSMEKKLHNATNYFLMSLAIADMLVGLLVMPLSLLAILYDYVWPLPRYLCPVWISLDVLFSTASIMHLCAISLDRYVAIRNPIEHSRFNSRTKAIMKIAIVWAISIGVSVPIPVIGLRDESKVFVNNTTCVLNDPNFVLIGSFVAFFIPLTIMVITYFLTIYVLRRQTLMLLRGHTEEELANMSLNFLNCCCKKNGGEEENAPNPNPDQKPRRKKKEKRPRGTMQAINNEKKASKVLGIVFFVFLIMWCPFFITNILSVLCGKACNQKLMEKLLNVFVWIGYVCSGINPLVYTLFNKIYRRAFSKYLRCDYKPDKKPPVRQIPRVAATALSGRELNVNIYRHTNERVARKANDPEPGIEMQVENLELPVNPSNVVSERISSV
Sequence of Serotonin 2 (5-HT2) receptor (Rattus norvegicus) (P14842 whole entry, looked up): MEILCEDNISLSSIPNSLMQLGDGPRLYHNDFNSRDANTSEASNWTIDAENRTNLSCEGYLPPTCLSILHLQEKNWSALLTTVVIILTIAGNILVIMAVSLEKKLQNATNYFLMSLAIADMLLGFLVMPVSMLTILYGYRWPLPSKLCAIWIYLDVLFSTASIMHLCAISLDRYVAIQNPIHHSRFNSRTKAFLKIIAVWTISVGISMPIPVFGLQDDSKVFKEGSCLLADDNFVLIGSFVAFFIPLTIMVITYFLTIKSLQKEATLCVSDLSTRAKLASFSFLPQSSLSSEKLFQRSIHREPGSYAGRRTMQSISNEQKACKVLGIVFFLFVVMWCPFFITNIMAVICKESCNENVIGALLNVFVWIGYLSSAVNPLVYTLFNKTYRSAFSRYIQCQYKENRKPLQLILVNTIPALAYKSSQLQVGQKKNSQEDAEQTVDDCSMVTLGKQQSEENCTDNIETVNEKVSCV
Sequence of Serotonin 2 (5-HT2) receptor (Rattus norvegicus) (P30994 whole entry, looked up): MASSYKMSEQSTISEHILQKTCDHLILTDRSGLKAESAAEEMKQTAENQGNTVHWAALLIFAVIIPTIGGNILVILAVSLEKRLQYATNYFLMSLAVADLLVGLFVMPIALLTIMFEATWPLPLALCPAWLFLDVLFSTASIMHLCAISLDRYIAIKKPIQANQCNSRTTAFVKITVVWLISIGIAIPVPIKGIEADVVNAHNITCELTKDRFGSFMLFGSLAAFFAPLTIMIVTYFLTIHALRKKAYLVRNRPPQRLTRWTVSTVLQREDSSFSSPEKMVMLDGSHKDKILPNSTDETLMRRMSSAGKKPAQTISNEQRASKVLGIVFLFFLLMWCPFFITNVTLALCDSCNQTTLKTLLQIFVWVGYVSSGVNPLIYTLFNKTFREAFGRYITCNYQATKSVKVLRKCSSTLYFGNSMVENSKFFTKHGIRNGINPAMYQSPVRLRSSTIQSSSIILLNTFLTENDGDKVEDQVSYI

[23] = biological target: Serotonin 1 (5-HT1) receptor (Rattus norvegicus) (UniProt P28564+P30940+P19327+P28565); assay: Binding affinity towards serotonin S1 receptor at 1.0 uM; format: protein assay; outline: as §3
Rattus norvegicus [24] = species: Rattus norvegicus; assay: Ability to inhibit the uptake of tritiated dopamine (DA) 1 uM concentration; format: functional
Outline: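 Rat brain synaptosomal [3H]dopamine uptake: striatal P2 fraction, test compound at 1.00 μM. Preincubated at 37 °C, then 50–300 nM [3H]DA for 3 min. Blanks on ice. Filtration and scintillation counting; percent inhibition of control uptake.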

Mus musculus [25] = assay: Ability to antagonise intraperitoneal administration; inactive (<10% antagonism) at 30 mgjkg is represented as I-30.; format: functional, organism-based; outline: as §1

Q: What does the source list for `Br.c1ccc([C@H]2CN3CCC[C@H]3Cc3ccccc32)cc1`?
A: ED50 (Mus musculus [1]): > 3 mg/kg; inhibition in vivo at 0.1 mg/kg (Rattus norvegicus [2]): 9%

Q: Which inhibition in vivo at 0.1 mg/kg (Rattus norvegicus [2]) does the source give for `c1ccc([C@@H]2CN3CCC[C@H]3Cc3ccccc32)cc1` here?
A: The inhibition in vivo at 0.1 mg/kg was 6%.

Q: How did the ED50 (Mus musculus [3]) turn out when `Br.Oc1ccc([C@@H]2CN3CCC[C@@H]3c3ccccc32)cc1` was run?
A: Its ED50 is 0.09 mg/kg.

Q: What about the behavior (Mus musculus [4]) of the same molecule?
A: The behavior was “Stimulant”.

Q: What about the inhibition [5] of the same molecule?
A: Its inhibition is 27%.

Q: And the Ki [6]?
A: The Ki was 252 nM.

Q: What about the Ki [7] of the same molecule?
A: The Ki was 5.1 nM.

Q: What about the ED50 (Mus musculus [1]) of the same molecule?
A: Its ED50 is 0.4 mg/kg.

Q: And the inhibition [8]?
A: Its inhibition is 65%.

Q: What about the inhibition [9] of the same molecule?
A: Its inhibition is 70%.

Q: What about the Ki [10] of the same molecule?
A: Its Ki is 0.74 nM.

Q: What about the inhibition [11] of the same molecule?
A: The inhibition was 3%.

Q: Which results are given for `FC(F)(F)c1cccc([C@@H]2CN3CCC[C@H]3c3cccc(Cl)c32)c1`?
A: inhibition [12]: 22%; inhibition [13]: 4%; Ki (Rattus norvegicus [14]): ~100 nM

Q: For `c1ccc([C@@H]2CN3CCC[C@H]3c3ccccc32)cc1` [listing 1 of 2 here], which inhibition [12] is on record?
A: The inhibition was -10%.

Q: And the ED50 (Mus musculus [15])?
A: The ED50 was “inactive”.

Q: And the inhibition (Rattus norvegicus [16])?
A: The inhibition was 1%.

Q: What about the inhibition [17] of the same molecule?
A: Its inhibition is 21%.

Q: And the ED50 (Mus musculus [18])?
A: The ED50 was “inactive”.

Q: And the behavior (Mus musculus [19])?
A: Its behavior is “Overt convulsant”.

Q: What about the behavior (Mus musculus [20]) of the same molecule?
A: The behavior was “Weak”.

Q: Which Ki (Rattus norvegicus [21]) does the source give for `c1ccc([C@@H]2CN3CCC[C@H]3c3ccccc32)cc1` [listing 2 of 2 here] here?
A: The Ki was ~100 nM.

Q: With `FC(F)(F)c1cccc([C@@H]2CN3CCC[C@@H]3c3ccccc32)c1` (stereo in doubt; (-)-37b) as the molecule, how does the inhibition [22] read?
A: The inhibition was 45%.

Q: What about the inhibition [8] of the same molecule?
A: The inhibition was 9%.

Q: What about the inhibition [23] of the same molecule?
A: Its inhibition is 58%.

Q: Which results are given for `c1ccc2c(c1)[C@H](C1CCCCC1)CN1CCC[C@@H]21`?
A: inhibition [12]: 0%; Inhibition (Rattus norvegicus [24]): 31%; inhibition [17]: 0%; ED50 (Mus musculus [25]): inactive; ED50 (Mus musculus [18]): inactive; behavior (Mus musculus [20]): Weak

Reference: ChEMBL document CHEMBL1123812, “Pyrroloisoquinoline antidepressants. 2. In-depth exploration of structure-activity relationships” (J Med Chem, 1987)
